The values that follow come from ChEMBL document CHEMBL3813637, “Synthesis and Antiproliferative and Metabolic Evaluations of Novel Securinine Derivatives” (ACS Med Chem Lett, 2016).

One data set has as its system A-375. The data set is described as follows: Antiproliferative activity against human A375 cells assessed as reduction in cell viability after 72 hrs by ATPlite assay. It counts as functional, cell-based. The settings on record: A-375, 72 h. Summed up:
(§1)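 IC50 determined in human cancer cell lines (HCT-116, A-375 melanoma, HL-60, A-549). Camptothecin and etoposide served as reference compounds.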
For orientation: Cellular ATP, detected with luciferase, serves as a proxy for viable cell number.

A further data set deals with A549. The experiment in a line: Antiproliferative activity against human A549 cells assessed as reduction in cell viability after 72 hrs by ATPlite assay. The class given is functional, cell-based. To be noted: A549, 72 h. The essentials:
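IC50 values were determined on a panel of four human cancer lines (HCT-116, A-549, HL-60, A-375), with camptothecin and etoposide as reference compounds.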

Data set [1] is described as follows: Antiproliferative activity against human HL60 cells assessed as reduction in cell viability after 72 hrs by ATPlite assay. It counts as functional, cell-based. To be noted: HL-60, 72 h. The essentials: as §1
Data set [2] is described as follows: Antiproliferative activity against human HCT116 cells assessed as reduction in cell viability after 72 hrs by ATPlite assay. The class given is functional, cell-based. The settings on record: HCT-116, 72 h. Summed up:
as §1

Data set [3] relates to Liver microsome. The experiment in a line: Metabolic stability in rat liver microsomes at 2 uM after 1 hr by ZQ-LC-MS analysis. It counts as ADME. On the technique in general: Liver microsomes are vesicles of endoplasmic reticulum, rich in cytochrome P450 enzymes.
The nature of data set [4]: Metabolic stability in mouse liver microsomes at 2 uM after 1 hr by ZQ-LC-MS analysis. The class given is ADME.
The subject of data set [5] is Plasma. The data set is described as follows: Metabolic stability in human plasma at 5 uM after 2 hrs by ZQ-LC-MS analysis. The class given is ADME, cell-free. Summed up:
(§2)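 Compounds were incubated in rat, mouse and human plasma for 120 min at 37 °C. The result is reported as the percentage of parent compound remaining.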

Data set [6] is described as follows: Antiproliferative activity against human HCT116 cells assessed as reduction in cell viability at 10 uM after 72 hrs by ATPlite assay. To be noted: HCT-116, 72 h, read-out: GI. It counts as functional. Summed up: (§3)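 HCT-116 human colon cancer cells exposed to compound for 72 h at 20, 10 or 1 μM. Growth inhibition is expressed as percentage relative to nontreated cells.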

The test system of data set [7] is Liver microsome. The experiment in a line: Metabolic stability in human liver microsomes at 2 uM after 1 hr by ZQ-LC-MS analysis. It counts as ADME.
A short description of data set [8]: Antiproliferative activity against human HCT116 cells assessed as reduction in cell viability at 1 uM after 72 hrs by ATPlite assay. It counts as functional. To be noted: HCT-116, 72 h, read-out: GI. The essentials: as §3
Data set [9] is described as follows: Antiproliferative activity against human HCT116 cells assessed as reduction in cell viability at 20 uM after 72 hrs by ATPlite assay. It counts as functional. The settings on record: HCT-116, 72 h, read-out: GI. The essentials: as §3
Data set [10] concerns Plasma. The data set is described as follows: Metabolic stability in rat plasma at 5 uM after 2 hrs by ZQ-LC-MS analysis. It counts as ADME, cell-free. The essentials:
as §2

In data set [11] the test system is Plasma. The data set is described as follows: Metabolic stability in mouse plasma at 5 uM after 2 hrs by ZQ-LC-MS analysis. It counts as ADME, cell-free. The essentials:
as §2

Broadly, the IC50 is the concentration that gives 50% inhibition. In the case of `CN(C)c1ccc(C#CC2=C[C@@H]3C[C@@]4(OC(=O)C=C24)[C@H]2CCCCN32)cc1`, the IC50 stood at 0.17 µM in the data set on A-375, 0.6 µM in the data set on A549, 0.42 µM in data set [1] and 0.42 µM in data set [2]. The Stability entry (in the data set on Liver microsome [3]; in data set [4]; in the data set with Plasma [5]; in the data set on Liver microsome [7]; in the data set on Plasma [10]; with Plasma [11]) was “Unstable” throughout. Moreover, in data set [6], the inhibition of growth at 10 µM stood at 100%. Also, the inhibition of growth at 1 µM in [8] stood at 99.7%. Besides, in data set [9], the inhibition of growth at 20 µM amounted to 100%.
Regarding `CN(C)c1ccc(C2=C[C@@H]3C[C@@]4(OC(=O)C=C24)[C@H]2CCCCN32)cc1`, the Stability result in the data set on Liver microsome [3] was “Unstable”; in [4], “Unstable”; with Plasma [5] it was “Stable”; in the data set on Liver microsome [7] it was “Unstable”; in the data set on Plasma [10] it was “Stable”; in the data set with Plasma [11], “Stable”. For the same compound, in [6], the inhibition of growth at 10 µM was determined as 5.6%. Further, in data set [8], the inhibition of growth at 1 µM was -1.4%. Further, the inhibition of growth at 20 µM in [9] is 19.3%.
Turning to `O=C1C=C2C(C#CCCCCl)=C[C@@H]3C[C@@]2(O1)[C@H]1CCCCN31`, the Stability result (in the data set on Liver microsome [3]; in data set [4]; with Liver microsome [7]) was “Unstable” throughout. Besides, the inhibition of growth at 10 µM in [6] was 97.8%. Besides, the inhibition of growth at 1 µM in data set [8] is 6.1%. Besides, the inhibition of growth at 20 µM in [9] worked out at 99.2%.
Take `COc1ccc(C#CC2=C[C@@H]3C[C@@]4(OC(=O)C=C24)[C@H]2CCCCN32)cc1`: the IC50 in the data set on A-375 turned out to be 0.06 µM; in the data set on A549, 0.29 µM; in [1] it was 0.66 µM; in data set [2], 0.34 µM. Further, the Stability entry with Plasma [5], in the data set on Plasma [10] and with Plasma [11] was “Unstable” in each case. For the same compound, the inhibition of growth at 10 µM in [6] was 100%. In data set [8], the inhibition of growth at 1 µM came out at 98.3%. The inhibition of growth at 20 µM in data set [9] was found to be 100%.
As for `O=C1C=C2C(C#Cc3ccccc3)=C[C@@H]3C[C@@]2(O1)[C@H]1CCCCN31`, the Stability entry (in the data set with Liver microsome [3]; in data set [4]; with Plasma [5]; with Liver microsome [7]; in the data set with Plasma [10]; in the data set with Plasma [11]) was “Unstable” throughout. In data set [6], the inhibition of growth at 10 µM was determined as 100%. Besides, the inhibition of growth at 1 µM in data set [8] turned out to be 91.9%. The inhibition of growth at 20 µM in data set [9] is 100%.
With `O=C1C=C2C=C[C@@H]3C[C@@]2(O1)[C@H]1CCCCN31` [SECURININE], the half-inhibitory concentration (IC50) (with A549; in data set [1]; in [2]) was over 10 µM each time. The Stability entry is on record as “Unstable” in the data set on Liver microsome [3]; “Unstable” in data set [4]; “Stable” with Plasma [5]; “Stable” in the data set with Liver microsome [7]; “Stable” with Plasma [10]; “Stable” with Plasma [11]. In data set [6], the inhibition of growth at 10 µM amounted to 50.6%. Moreover, in data set [8], the inhibition of growth at 1 µM turned out to be 7.6%. Moreover, the inhibition of growth at 20 µM in data set [9] came to 90.7%.
